Results taken from ChEMBL document CHEMBL4715800, “Synthesis and Antiviral Evaluation of Octadecyloxyethyl Benzyl 9-[(2-Phosphonomethoxy)ethyl]guanine (ODE-Bn-PMEG), a Potent Inhibitor of Transient HPV DNA Amplification” (J Med Chem, 2016).

Columns and labels:
[1] = Inhibition of HPV-11 DNA amplification in HEK293 cells incubated for 48 hrs by qPCR analysis; assay type: functional, cell-based, human papillomavirus 11
Procedure, shortened: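 HEK-293 cells cotransfected with an HPV-11 origin-containing plasmid and HPV-11 E1 and E2 expression vectors, then exposed to drug dilutions and incubated. Ori-plasmid amplification is measured by quantitative real-time PCR and EC50 is calculated. At least three independent experiments.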

[2] = Selectivity index, ratio of CC50 for HEK293 cells to EC50 for inhibition of HPV-11 DNA amplification in HEK293 cells
Procedure, shortened: (§1)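 Ratio CC50/EC50 in HEK-293 cells. CC50 is by CellTiter-Glo. EC50 is by qPCR of HPV-11 or HPV-16 ori-plasmid amplification in cells cotransfected with type-matched E1/E2 expression vectors.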

[3] = Selectivity index, ratio of CC50 for C-33-A cells to EC50 for inhibition of HPV-18 DNA amplification in C-33-A cells
Procedure, shortened: (§2)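 Ratio CC50/EC50. CC50 is from CellTiter-Glo in C33A cells. EC50 is from NanoLuc luciferase readout of HPV ori-plasmid replication in C33A cells cotransfected with type-matched E1/E2 vectors.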

[4] = Inhibition of HPV-16 DNA amplification in C-33-A cells incubated for 48 hrs by luciferase reporter gene assay; assay type: functional, cell-based, Human papillomavirus 16
Procedure, shortened: (§3)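 HPV-negative cervical cancer C33A cells transiently transfected with type-matched HPV-11, -16 or -18 E1 and E2 expression vectors plus an ori-plasmid carrying a NanoLuc reporter. After drug dilutions and incubation, ori-plasmid replication is read as the rise in luciferase activity and EC50 is determined. Cytotoxicity (CC50) is measured in C33A cells by CellTiter-Glo.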

[5] = Selectivity index, ratio of CC50 for HEK293 cells to EC50 for inhibition of HPV-16 DNA amplification in HEK293 cells; procedure, shortened: as §1
[6] = Selectivity index, ratio of CC50 for C-33-A cells to EC90 for inhibition of HPV-11 DNA amplification in C-33-A cells
[7] = Selectivity index, ratio of CC50 for C-33-A cells to EC90 for inhibition of HPV-18 DNA amplification in C-33-A cells
Procedure, shortened: (§4)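 Ratio CC50/EC90. CC50 is from CellTiter-Glo cytotoxicity in C33A cells. EC90 is from NanoLuc luciferase readout of HPV-16 or -18 ori-plasmid replication in C33A cells cotransfected with type-matched E1/E2 vectors.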

[8] = Selectivity index, ratio of CC50 for C-33-A cells to EC90 for inhibition of HPV-16 DNA amplification in C-33-A cells; procedure, shortened: as §4
[9] = Inhibition of HPV-18 DNA amplification in C-33-A cells incubated for 48 hrs by luciferase reporter gene assay; assay type: functional, cell-based, human papillomavirus 18; procedure, shortened: as §3
[10] = Selectivity index, ratio of CC50 for C-33-A cells to EC50 for inhibition of HPV-11 DNA amplification in C-33-A cells; procedure, shortened: as §2
[11] = Inhibition of HSV2 replication in HFF cells incubated for 7 days; assay type: functional, cell-based, Human alphaherpesvirus 2
[12] = Cytotoxicity in human PBMC cells; assay type: cell-based
Procedure, shortened: (§5)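 Human PBMCs infected with a clinical HIV-1 isolate, with AZT as positive control. EC50 and CC50 reported as mean ± SD of three replicates; selectivity index = CC50/EC50.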

[13] = Inhibition of HPV-16 DNA amplification in HEK293 cells incubated for 48 hrs by qPCR analysis; assay type: functional, cell-based, Human papillomavirus 16
Procedure, shortened: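 HEK-293 cells cotransfected with an HPV-16 origin-containing plasmid and HPV-16 E1 and E2 expression vectors, then treated with drug dilutions and incubated. Ori-plasmid amplification quantified by real-time qPCR; EC50 calculated from at least three independent experiments.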

[14] = Inhibition of HPV-11 DNA amplification in C-33-A cells incubated for 48 hrs by luciferase reporter gene assay; assay type: functional, cell-based, human papillomavirus 11; procedure, shortened: as §3
[15] = Selectivity index, ratio of CC50 for HFF to EC50 for inhibition of HSV2 replication in HFF cells; assay type: toxicity, cell-based; settings: human; for selectivity ratio: HFF cells, read-out: Ratio CC50/EC50
[16] = tested on: HFF; experiment: (§6) Cytotoxicity in HFF cells incubated for 7 days by CellTiter-Glo assay; assay type: cell-based; settings: human, hff, 168 h; time 7 day
[17] = tested on: HEK293; experiment: Cytotoxicity in HEK293 cells by CellTiter-Glo assay; settings: human, hek293
[18] = Inhibition of HIV1 92US727 replication in PHA-P-stimulated human PBMCs incubated for 7 days by reverse transcriptase activity based assay; assay type: functional, cell-based, Human immunodeficiency virus 1, PBMC
Procedure, shortened: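 Human PBMCs infected with a clinical HIV-1 isolate, with AZT as the positive control. Results are the mean of three replicates.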

[19] = Selectivity index, ratio of CC50 for C-33-A cells to EC50 for inhibition of HPV-16 DNA amplification in C-33-A cells; procedure, shortened: as §2
[20] = Selectivity index, ratio of CC50 for human PBMC to EC50 for inhibition of HIV1 92US727 replication in PHA-P-stimulated human PBMCs; assay type: toxicity; settings: PBMCs, read-out: Ratio CC50/EC50; procedure, shortened: as §5
[21] = Cytotoxicity in human C-33-A cells by CellTiter-Glo reagent assay; assay type: cell-based; settings: C-33-A cells; procedure, shortened: as §3
[22] = as §6; assay type: cell-based; settings: human, HFF cells; time 7 day
[23] = Cytotoxicity in HEK293 cells by CellTiter-Glo assay; settings: human, HEK293 cells
[24] = Drug uptake in HFF cells at 1 uM incubated for 1 to 48 hrs using [14C]-labelled compound by liquid scintillation counting; assay type: ADME, cell-based; settings: human, time 1-48 hrs
Procedure, shortened: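 HFF cells exposed to 1 μM [14C]-labelled compound for 1 to 48 h. Cell-associated radioactivity measured in duplicate to assess uptake.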

[25] = Drug level in HFF cells treated with 1 uM [14C]-labelled ODE-Bn-PMEG assessed as compound levels incubated for 48 hrs by liquid scintillation counting; assay type: ADME, cell-based; settings: human
[26] = Human alphaherpesvirus 2, HFF, 168 h
[27] = Human immunodeficiency virus 1, 92US727, PBMC, 168 h
[28] = Human papillomavirus 16, C-33-A, 48 h
[29] = human papillomavirus 18, C-33-A, 48 h
[30] = human papillomavirus 11, C-33-A, 48 h

SMILES	EC50 [1]	Ratio CC50/EC50 [2]	Ratio CC50/EC50 [3]	EC50 ([4]; c-33-a)	EC90 ([4]; time 48 hrs)	Ratio CC50/EC50 [5]	Ratio [6]	Ratio [7]	Ratio [8]	EC50 ([9]; c-33-a)	EC90 ([9]; time 48 hrs)	Ratio CC50/EC50 [10]	CC50 ([12]; pbmc)	EC50 [13]	EC50 ([14]; c-33-a)	EC90 ([14]; time 48 hrs)	CC50 [17]	Ratio CC50/EC50 [19]	selectivity ratio [20]	CC50 [21]	other results
CCCCCCCCCCCCCCCCCCOCCOP(=O)(COCCn1cnc2c(=O)[nH]c(N)nc21)OCc1ccccc1 (stereo in doubt; form 2)	400 nM	230	>130	140 nM	890 nM	230	>7	>14	>11	80 nM	720 nM	>24	70 nM	390 nM	410 nM	1400 nM	91000 nM	>71			EC50 ([11]; hff): 33 nM; Ratio CC50/EC50 [15]: 160; CC50 [16]: 5400 nM; EC50 ([18]; pbmc): 4 nM
CCCCCCCCCCCCCCCCCCOCCOP(=O)(COCCn1cnc2c(=O)[nH]c(N)nc21)OCc1ccccc1 (stereo in doubt; form 3)	500 nM	170	>37	220 nM	1500 nM	120	>4	>7	>7	270 nM	1400 nM	>14	40 nM	690 nM	710 nM	2500 nM	83000 nM	>45	16.3	> 10000 nM	EC50 [11, 26]: 32 nM; selectivity ratio [15]: 190; CC50 at 168 h [22]: 6100 nM; EC50 [18, 27]: 3 nM
Nc1nc2c(ncn2COCCO)c(=O)[nH]1 [ACYCLOVIR]																					EC50 [11, 26]: 990 nM; selectivity ratio [15]: > 300; CC50 at 168 h [22]: > 300000 nM
Nc1ccn(C[C@@H](CO)OCP(=O)(O)O)c(=O)n1.O.O [CIDOFOVIR]	150000 nM	>2	>1			>2	1	1	1			1		150000 nM				>1		> 300000 nM	EC50 [4, 28]: 220000 nM; EC90 [4, 28]: > 300000 nM; EC50 [9, 29]: 260000 nM; EC90 [9, 29]: > 300000 nM; EC50 [14, 30]: > 300000 nM; EC90 [14, 30]: > 300000 nM; CC50 [23]: > 300000 nM
Nc1nc2c(ncn2CCOCP(=O)(O)O)c(=O)[nH]1 [GS-438]																					Drug uptake [24]: Active; Drug uptake [25]: Active
Cc1cn([C@H]2C[C@H](N=[N+]=[N-])[C@@H](CO)O2)c(=O)[nH]c1=O [ZIDOVUDINE]																			> 250		CC50 ([12]; PBMC cells): > 1000 nM; EC50 [18, 27]: 4 nM
